Measurements taken from ChEMBL document CHEMBL4043192, “The discovery of IDX21437: Design, synthesis and antiviral evaluation of 2'-α-chloro-2'-β-C-methyl branched uridine pronucleotides as potent liver-targeted HCV polymerase inhibitors” (Bioorg Med Chem Lett, 2017).

Assays:
[1] = test system: Hepatitis C virus subtype 1b; experiment: Selectivity ratio of IC50 for HCV genotype 1b NS5B RNA dependent RNA polymerase S282T mutant to IC50 for wild-type HCV genotype 1b NS5B RNA dependent RNA polymerase
[2] = Inhibition of HCV genotype 1a NS5B RNA dependent RNA polymerase assessed as reduction in [33P]-labeled nucleotide incorporation in to RNA template after 2 hrs by liquid scintillation counting method; design: species or system Hepatitis C virus subtype 1a
Outline: (§1)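 Biochemical enzyme inhibition assays across a panel of polymerases. IC50 was derived from percent inhibition versus concentration data.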

[3] = Half life in human hepatocytes; type: ADME, cell-based, Hepatocyte
[4] = Inhibition of wild-type HCV genotype 1b NS5B RNA dependent RNA polymerase; design: species or system Hepatitis C virus subtype 1b
Outline: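 Biochemical assay using wild-type genotype 1b HCV NS5B polymerase. IC50 was derived from percent inhibition versus concentration data.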

[5] = biological target: RNA-directed RNA polymerase (Hepacivirus hominis, UniProt O39930, S282T); experiment: Inhibition of HCV genotype 1b NS5B RNA dependent RNA polymerase S282T mutant; design: species or system Hepatitis C virus subtype 1b
RNA-directed RNA polymerase, sequence (O39930 entry or part of it S282T): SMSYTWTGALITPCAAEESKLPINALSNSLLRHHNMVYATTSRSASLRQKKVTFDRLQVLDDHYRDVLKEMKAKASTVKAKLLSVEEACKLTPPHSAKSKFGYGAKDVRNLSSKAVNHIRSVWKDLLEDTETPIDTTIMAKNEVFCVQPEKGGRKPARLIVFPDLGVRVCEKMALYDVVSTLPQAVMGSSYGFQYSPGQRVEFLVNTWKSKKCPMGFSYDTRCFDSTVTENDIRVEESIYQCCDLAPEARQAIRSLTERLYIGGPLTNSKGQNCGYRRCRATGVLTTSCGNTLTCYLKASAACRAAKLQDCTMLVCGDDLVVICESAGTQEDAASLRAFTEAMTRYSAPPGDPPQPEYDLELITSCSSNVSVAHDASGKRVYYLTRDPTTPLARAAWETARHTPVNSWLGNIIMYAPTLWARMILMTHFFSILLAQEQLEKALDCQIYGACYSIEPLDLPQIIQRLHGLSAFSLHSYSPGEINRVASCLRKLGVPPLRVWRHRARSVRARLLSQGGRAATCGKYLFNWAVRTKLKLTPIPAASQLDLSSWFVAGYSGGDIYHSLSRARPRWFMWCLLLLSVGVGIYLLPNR

[6] = Inhibition of HCV genotype 6a NS5B RNA dependent RNA polymerase assessed as reduction in [33P]-labeled nucleotide incorporation in to RNA template after 2 hrs by liquid scintillation counting method; design: species or system Hepatitis C virus subtype 6a; outline: as §1
[7] = biological target: T1, DNA polymerase alpha catalytic subunit (Homo sapiens, UniProt P09884); experiment: Inhibition of human DNA polymerase alpha; outline: as §1
T1 sequence (P09884 whole entry): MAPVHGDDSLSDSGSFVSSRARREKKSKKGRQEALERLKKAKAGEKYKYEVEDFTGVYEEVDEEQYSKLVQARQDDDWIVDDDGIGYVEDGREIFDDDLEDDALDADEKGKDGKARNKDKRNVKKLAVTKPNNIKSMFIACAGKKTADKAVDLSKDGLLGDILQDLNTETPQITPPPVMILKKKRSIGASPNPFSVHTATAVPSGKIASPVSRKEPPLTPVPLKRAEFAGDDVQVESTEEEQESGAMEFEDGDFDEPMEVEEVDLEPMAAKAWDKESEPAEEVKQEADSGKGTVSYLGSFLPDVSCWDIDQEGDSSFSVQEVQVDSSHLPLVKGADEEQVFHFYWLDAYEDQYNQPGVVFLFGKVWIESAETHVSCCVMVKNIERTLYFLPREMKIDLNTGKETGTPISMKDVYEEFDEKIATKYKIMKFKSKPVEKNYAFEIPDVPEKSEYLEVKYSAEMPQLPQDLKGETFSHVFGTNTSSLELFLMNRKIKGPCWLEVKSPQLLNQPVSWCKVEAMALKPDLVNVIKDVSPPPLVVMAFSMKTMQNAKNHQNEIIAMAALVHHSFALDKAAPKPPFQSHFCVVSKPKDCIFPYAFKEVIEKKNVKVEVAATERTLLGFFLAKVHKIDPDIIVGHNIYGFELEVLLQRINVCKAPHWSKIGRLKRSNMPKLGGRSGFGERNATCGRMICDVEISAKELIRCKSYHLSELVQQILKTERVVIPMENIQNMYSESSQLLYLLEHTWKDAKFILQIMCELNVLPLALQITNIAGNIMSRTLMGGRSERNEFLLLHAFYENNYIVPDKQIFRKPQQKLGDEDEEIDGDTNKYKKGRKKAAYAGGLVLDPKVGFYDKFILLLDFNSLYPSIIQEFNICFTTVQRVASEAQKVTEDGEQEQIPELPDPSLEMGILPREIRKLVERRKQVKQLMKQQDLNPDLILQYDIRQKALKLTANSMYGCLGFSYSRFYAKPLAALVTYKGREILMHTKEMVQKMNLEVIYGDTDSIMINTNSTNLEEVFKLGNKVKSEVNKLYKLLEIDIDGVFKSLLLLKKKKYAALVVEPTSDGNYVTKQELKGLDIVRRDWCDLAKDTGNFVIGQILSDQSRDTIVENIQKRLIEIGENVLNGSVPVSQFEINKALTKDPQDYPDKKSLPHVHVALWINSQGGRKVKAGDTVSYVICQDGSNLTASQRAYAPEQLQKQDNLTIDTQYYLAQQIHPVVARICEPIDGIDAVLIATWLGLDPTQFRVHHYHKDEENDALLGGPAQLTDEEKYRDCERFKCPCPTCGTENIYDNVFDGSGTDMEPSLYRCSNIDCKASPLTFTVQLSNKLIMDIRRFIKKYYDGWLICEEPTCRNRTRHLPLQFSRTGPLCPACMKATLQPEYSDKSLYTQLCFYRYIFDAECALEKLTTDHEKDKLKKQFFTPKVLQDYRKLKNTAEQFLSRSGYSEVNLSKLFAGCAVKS

[8] = biological target: DNA-directed RNA polymerase, mitochondrial (Homo sapiens, UniProt O00411); experiment: Inhibition of human mitochondrial RNA polymerase; outline: as §1
DNA-directed RNA polymerase, mitochondrial, sequence (O00411 whole entry): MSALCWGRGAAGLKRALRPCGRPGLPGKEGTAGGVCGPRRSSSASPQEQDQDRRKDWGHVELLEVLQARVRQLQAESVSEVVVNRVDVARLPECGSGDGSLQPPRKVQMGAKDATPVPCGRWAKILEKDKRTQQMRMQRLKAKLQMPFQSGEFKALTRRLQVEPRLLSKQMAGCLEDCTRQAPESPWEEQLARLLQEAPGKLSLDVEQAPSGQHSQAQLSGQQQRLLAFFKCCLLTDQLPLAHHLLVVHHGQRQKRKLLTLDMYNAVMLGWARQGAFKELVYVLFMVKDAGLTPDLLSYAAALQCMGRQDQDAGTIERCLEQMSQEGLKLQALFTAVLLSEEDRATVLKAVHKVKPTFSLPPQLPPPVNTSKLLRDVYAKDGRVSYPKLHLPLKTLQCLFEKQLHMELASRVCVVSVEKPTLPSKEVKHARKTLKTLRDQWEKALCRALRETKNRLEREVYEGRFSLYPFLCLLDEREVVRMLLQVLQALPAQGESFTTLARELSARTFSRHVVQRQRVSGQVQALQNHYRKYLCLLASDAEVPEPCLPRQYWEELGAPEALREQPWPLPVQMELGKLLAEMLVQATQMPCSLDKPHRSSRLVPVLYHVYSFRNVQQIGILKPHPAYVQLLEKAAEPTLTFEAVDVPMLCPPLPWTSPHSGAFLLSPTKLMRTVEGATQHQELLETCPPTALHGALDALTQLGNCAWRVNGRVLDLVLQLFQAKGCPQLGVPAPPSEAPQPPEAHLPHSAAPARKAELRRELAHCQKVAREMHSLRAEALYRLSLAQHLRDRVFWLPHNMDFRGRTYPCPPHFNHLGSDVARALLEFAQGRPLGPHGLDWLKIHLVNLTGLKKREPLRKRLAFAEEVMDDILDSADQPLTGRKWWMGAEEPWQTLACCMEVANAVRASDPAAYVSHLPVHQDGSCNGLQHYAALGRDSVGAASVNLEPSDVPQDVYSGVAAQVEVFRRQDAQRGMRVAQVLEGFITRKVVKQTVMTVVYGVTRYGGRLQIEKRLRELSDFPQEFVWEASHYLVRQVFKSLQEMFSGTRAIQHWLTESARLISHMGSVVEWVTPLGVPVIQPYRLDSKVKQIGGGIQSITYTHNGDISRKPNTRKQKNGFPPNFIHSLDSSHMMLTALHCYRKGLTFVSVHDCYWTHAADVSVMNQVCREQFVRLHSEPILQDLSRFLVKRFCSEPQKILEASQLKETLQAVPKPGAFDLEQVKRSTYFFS

[9] = Inhibition of HCV genotype 2a NS5B RNA dependent RNA polymerase assessed as reduction in [33P]-labeled nucleotide incorporation in to RNA template after 2 hrs by liquid scintillation counting method; design: species or system Hepatitis C virus subtype 2a; outline: as §1
[10] = Inhibition of HCV genotype 4a NS5B RNA dependent RNA polymerase assessed as reduction in [33P]-labeled nucleotide incorporation in to RNA template after 2 hrs by liquid scintillation counting method; design: species or system Hepatitis C virus subtype 4a; outline: as §1
[11] = Inhibition of human RNA polymerase 2; outline: as §1
DNA polymerase beta = DNA polymerase beta (Homo sapiens, UniProt P06746); experiment: Inhibition of human DNA polymerase beta; outline: as §1
[12] = Inhibition of human DNA polymerase gamma; outline: as §1
[13] = Inhibition of HCV genotype 5a NS5B RNA dependent RNA polymerase assessed as reduction in [33P]-labeled nucleotide incorporation in to RNA template after 2 hrs by liquid scintillation counting method; design: species or system Hepatitis C virus subtype 5a; outline: as §1
[14] = Inhibition of HCV genotype 3a NS5B RNA dependent RNA polymerase assessed as reduction in [33P]-labeled nucleotide incorporation in to RNA template after 2 hrs by liquid scintillation counting method; design: species or system Hepatitis C virus subtype 3a; outline: as §1
[15] = Cytotoxicity against human HuH7 cells assessed as reduction in cell viability; type: cell-based, Huh-7
Hepatitis C virus [16] = experiment: Antiviral activity against HCV genotype 1b Con1 expressing NS3 protease infected in human Huh-7 cells assessed as reduction in viral RNA replication after 72 hrs by luciferase reporter gene assay; type: functional, cell-based, Hepacivirus hominis; details: genotype 1b Con1, Huh-7, 72 h
Hepatitis C virus [17] = experiment: Antiviral activity against HCV genotype 1b Con1 infected in human Huh-7 cells over-expressing CES1; type: functional, cell-based, Hepacivirus hominis; details: genotype 1b Con1, Huh-7
Outline: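 Transient HCV replicon assay in cells transfected to overexpress CES1; EC50 from inhibition versus concentration data.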

Liver = experiment: Dose normalized AUC (0 to 24 hrs) in mouse liver assessed as 2'-C-MeUTP level at 10 mg/kg, po administered as single dose; type: ADME, organism-based; details: in vivo
Outline: (§2)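 Mice given a single oral 10 mg/kg dose. Triphosphate measured in liver and parent nucleoside in plasma. AUC expressed as dose-normalized AUC (AUC per mg/kg).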

Cytochrome P450 3A4 = Cytochrome P450 3A4 (Homo sapiens, UniProt P08684); experiment: Drug metabolism assessed as CYP3A4 (unknown origin)-mediated (R)-2-((R)-(((2R,3R,4R,5R)-4-chloro-5-(2,4-dioxo-3,4-dihydropyrimidin-1(2H)-yl)-3-hydroxy-4-methyltetrahydrofuran-2-yl)methoxy)(phenoxy)phosphorylamino)propanoic acid metabolite formation; type: ADME
Cytochrome P450 3A4, sequence (P08684 whole entry): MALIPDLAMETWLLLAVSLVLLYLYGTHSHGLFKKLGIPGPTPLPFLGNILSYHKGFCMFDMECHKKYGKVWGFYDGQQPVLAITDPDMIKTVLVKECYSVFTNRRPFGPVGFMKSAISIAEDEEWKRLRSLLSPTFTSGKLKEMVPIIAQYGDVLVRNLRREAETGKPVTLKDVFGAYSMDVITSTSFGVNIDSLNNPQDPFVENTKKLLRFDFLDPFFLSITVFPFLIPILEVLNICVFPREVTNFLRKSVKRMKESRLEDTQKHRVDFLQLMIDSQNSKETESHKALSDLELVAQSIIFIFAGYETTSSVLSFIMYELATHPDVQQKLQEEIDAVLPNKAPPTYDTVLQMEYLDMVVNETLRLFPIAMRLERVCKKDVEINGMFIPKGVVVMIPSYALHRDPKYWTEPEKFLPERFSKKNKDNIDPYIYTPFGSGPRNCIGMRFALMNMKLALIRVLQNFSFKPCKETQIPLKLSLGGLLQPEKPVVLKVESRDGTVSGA

[18] = Selectivity index, ratio of CC50 for human Huh-7 cells to EC50 for HCV genotype 1b Con1 expressing NS3 protease
Outline: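 Selectivity index = CC50/EC50. EC50 from a luciferase-read Con1 subgenomic replicon assay in Huh-7 (GS4.1) cells.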

Plasma = experiment: Dose normalized AUC (0 to 24 hrs) in mouse plasma assessed as 2'-C-MeU level at 10 mg/kg, po administered as single dose; type: ADME, organism-based; details: in vivo; outline: as §2
Cytochrome P450 3A5 = Cytochrome P450 3A5 (Homo sapiens, UniProt P20815); experiment: Drug metabolism assessed as CYP3A5 (unknown origin)-mediated (R)-2-((R)-(((2R,3R,4R,5R)-4-chloro-5-(2,4-dioxo-3,4-dihydropyrimidin-1(2H)-yl)-3-hydroxy-4-methyltetrahydrofuran-2-yl)methoxy)(phenoxy)phosphorylamino)propanoic acid metabolite formation; type: ADME
Cytochrome P450 3A5, sequence (P20815 whole entry): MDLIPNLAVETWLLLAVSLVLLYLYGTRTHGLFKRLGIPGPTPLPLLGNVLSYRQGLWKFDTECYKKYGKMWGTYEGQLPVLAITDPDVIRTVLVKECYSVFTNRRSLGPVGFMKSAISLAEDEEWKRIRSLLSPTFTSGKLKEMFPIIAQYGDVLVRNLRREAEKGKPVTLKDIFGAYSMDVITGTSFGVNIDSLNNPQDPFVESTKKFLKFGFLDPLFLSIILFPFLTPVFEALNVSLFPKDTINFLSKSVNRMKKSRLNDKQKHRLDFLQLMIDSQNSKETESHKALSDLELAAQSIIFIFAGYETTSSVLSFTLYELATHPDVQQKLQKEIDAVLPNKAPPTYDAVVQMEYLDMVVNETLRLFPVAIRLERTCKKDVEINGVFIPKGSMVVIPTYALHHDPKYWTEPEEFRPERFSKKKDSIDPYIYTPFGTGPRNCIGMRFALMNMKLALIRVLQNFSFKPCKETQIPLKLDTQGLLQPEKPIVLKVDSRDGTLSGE

Row | SMILES | EC50 (Hepatitis C virus [16]) | AUC/dose (Liver) | Ratio CC50/EC50 [18] | AUC/dose (Plasma) | other results
1 | C[C@@]1(Cl)[C@H](O)[C@@H](COP(=O)(O)OP(=O)(O)OP(=O)(O)O)O[C@H]1n1ccc(=O)[nH]c1=O [4A-TP] | – | – | – | – | Ratio IC50 [1]: 6.1; IC50 [2]: 0.14 µM; half-life [3]: > 18 h; IC50 [4]: 0.154 µM; IC50 [5]: 0.944 µM; IC50 [6]: 0.1 µM; IC50 [7]: > 500 µM; IC50 [8]: > 500 µM; IC50 [9]: 0.25 µM; IC50 [10]: 0.15 µM; IC50 [11]: > 500 µM; IC50 (DNA polymerase beta): > 500 µM; IC50 [12]: 95 µM; IC50 [13]: 0.23 µM; IC50 [14]: 0.16 µM
2 | C[C@@]1(F)[C@H](O)[C@@H](CO)O[C@H]1n1ccc(=O)[nH]c1=O | 50 µM | – | – | – | CC50 [15]: > 100 µM
3 | C[C@@]1(O)[C@H](O)[C@@H](CO)O[C@H]1n1ccc(=O)[nH]c1=O | 30 µM | – | – | – | CC50 [15]: > 100 µM
4 | C[C@@]1(F)[C@H](O)[C@@H](COP(=O)(O)OP(=O)(O)OP(=O)(O)O)O[C@H]1n1ccc(=O)[nH]c1=O [GS-461203] | – | – | – | – | Ratio IC50 [1]: 7.7; IC50 [4]: 0.079 µM; IC50 [5]: 0.606 µM
5 | CC(C)OC(=O)[C@@H](C)N[P@@](=O)(OC[C@H]1O[C@@H](n2ccc(=O)[nH]c2=O)[C@](C)(Cl)[C@@H]1O)Oc1ccccc1 [UPRIFOSBUVIR] | 56.8 µM | 6200 pmol·h/g | >2 | 1400 pmol·h/mL | EC50 (Hepatitis C virus [17]): 0.323 µM; Drug metabolism (Cytochrome P450 3A4): Metabolite_Detected; Drug metabolism (Cytochrome P450 3A5): Metabolite_Detected
6 | C[C@@]1(Cl)[C@H](O)[C@@H](CO)O[C@H]1n1ccc(=O)[nH]c1=O | 57 µM | – | – | – | CC50 [15]: > 100 µM
7 | C[C@@]1(O)[C@H](O)[C@@H](COP(=O)(O)OP(=O)(O)OP(=O)(O)O)O[C@H]1n1ccc(=O)[nH]c1=O | – | – | – | – | IC50 [4]: 0.081 µM
8 | CC(C)OC(=O)[C@H](C)N[P@@](=O)(OC[C@H]1O[C@@H](n2ccc(=O)[nH]c2=O)[C@](C)(F)[C@@H]1O)Oc1ccccc1 | 2.08 µM | 310 pmol·h/g | >48 | 320 pmol·h/mL | –
9 | C[C@@H](N[P@@](=O)(OC[C@H]1O[C@@H](n2ccc(=O)[nH]c2=O)[C@](C)(Cl)[C@@H]1O)Oc1ccccc1)C(=O)OCc1ccccc1 | 4.28 µM | 5600 pmol·h/g | >23 | 1400 pmol·h/mL | –
10 | CC(C)OC(=O)[C@H](C)N[P@@]1(=O)OC[C@H]2O[C@@H](n3ccc(=O)[nH]c3=O)[C@](C)(Cl)[C@@H]2O1 | 4.02 µM | 520 pmol·h/g | >25 | 1100 pmol·h/mL | –
11 | CC(C)OC(=O)[C@H](C)N[P@](=O)(OC[C@H]1O[C@@H](n2ccc(=O)[nH]c2=O)[C@](C)(F)[C@@H]1O)Oc1ccccc1 [SOFOSBUVIR] | 0.284 µM | 310 pmol·h/g | >352 | 330 pmol·h/mL | EC50 (Hepatitis C virus [17]): 0.552 µM
12 | CC(C)(CO)C(=O)SCCO[P@@](=O)(NCc1ccccc1)OC[C@H]1O[C@@H](n2ccc(=O)[nH]c2=O)[C@](C)(Cl)[C@@H]1O | 3.99 µM | 150 pmol·h/g | >25 | 930 pmol·h/mL | –
